The record followed here is ChEMBL document CHEMBL4715761, “LAT1 activity of carboxylic acid bioisosteres: Evaluation of hydroxamic acids as substrates” (Bioorg Med Chem Lett, 2016).

Bounds are passed on as bounds.

Experiment [1] addresses T1, Large neutral amino acids transporter small subunit 1 (Homo sapiens, UniProt Q01650). Briefly: Inhibition of human LAT1 expressed in HEK293-T-Rex cells assessed as inhibition of [3H]-gabapentin uptake at 200 uM by scintillation counting cis-inhibition assay. In kind it is cell-based. Summed up:
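HEK cells overexpressing human LAT1; test compound at 200 μM added during [3H]-gabapentin uptake (cis-inhibition). Reported as % inhibition relative to background signal without test compound; cell data at least in triplicate.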

Experiment [2] concerns the target T1, Large neutral amino acids transporter small subunit 1. Briefly: Inhibition of human LAT1 expressed in HEK293-T-Rex cells assessed as inhibition of [3H]-gabapentin uptake by scintillation counting cis-inhibition assay relative to BCH inhibition (RV = 100%). In kind it is cell-based.

T1 sequence (Q01650 whole entry): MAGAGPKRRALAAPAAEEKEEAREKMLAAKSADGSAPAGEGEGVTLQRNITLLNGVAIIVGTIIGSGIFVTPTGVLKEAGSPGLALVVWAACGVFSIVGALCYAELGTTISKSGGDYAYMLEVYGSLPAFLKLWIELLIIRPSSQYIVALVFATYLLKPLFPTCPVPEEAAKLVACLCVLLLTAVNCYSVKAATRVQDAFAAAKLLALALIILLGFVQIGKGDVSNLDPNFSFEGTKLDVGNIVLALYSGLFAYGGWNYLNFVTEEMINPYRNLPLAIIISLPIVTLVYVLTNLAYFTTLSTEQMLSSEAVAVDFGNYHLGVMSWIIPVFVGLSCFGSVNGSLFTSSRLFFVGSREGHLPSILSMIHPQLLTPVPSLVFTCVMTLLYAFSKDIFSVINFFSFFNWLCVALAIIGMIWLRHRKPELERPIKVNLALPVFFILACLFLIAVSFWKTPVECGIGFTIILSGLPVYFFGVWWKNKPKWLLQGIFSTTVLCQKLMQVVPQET

Turning to `CC(C)C[C@H](N)C(=O)NO`, the inhibition (usually the drop in the measured response relative to a control, in per cent) in experiment [1] was found to be 50%. The IC50 – broadly, the point on the concentration scale where inhibition reaches its midpoint – in experiment [2] is above 200 µM.

`CC[C@H](C)[C@H](N)C(=O)NO`: the IC50 in experiment [2] is above 200 µM.

As to `CS(=O)(=O)NC(=O)[C@@H](N)Cc1ccccc1`, the inhibition in experiment [1] came to 15%.

In the case of `N[C@@H](Cc1ccc(O)cc1)C(=O)NO`, in experiment [1], the inhibition stood at 39%.

Regarding `N[C@@H](Cc1c[nH]c2ccccc12)C(=O)NO`, in experiment [1], the inhibition was found to be 35%.

On to `CSCC[C@H](N)C(=O)NO`, for which, in experiment [2], the IC50 was above 200 µM.

For `NCC(=O)O` [GLYCINE], the inhibition in experiment [1] was 33%. The IC50 in experiment [2] was above 200 µM.

Consider `N[C@@H](Cc1ccccc1)c1nnn[nH]1`, for which, in experiment [1], the inhibition amounted to 11%.

In the case of `CC[C@H](C)[C@H](N)C(=O)O` [ISOLEUCINE], the IC50 in experiment [2] turned out to be 150 µM.

On to `CS(=O)(=O)NC(=O)[C@@H](N)Cc1ccc(O)cc1`, for which the inhibition in experiment [1] came out at 12%.

With `NCC(=O)NO`, the inhibition in experiment [1] came out at 38%. Moreover, the IC50 in experiment [2] was above 200 µM.

For `CC(C)C[C@H](N)C(=O)O` [LEUCINE], the IC50 in experiment [2] is 87 µM.

Regarding `CC(C)C[C@H](N)C(N)=O`, in experiment [2], the IC50 is above 200 µM.

In the case of `CONC(=O)[C@@H](N)CC(C)C`, the IC50 in experiment [2] was above 200 µM.

Take `CSCC[C@H](N)C(=O)O` [METHIONINE]: the IC50 in experiment [2] amounted to 180 µM.
